Source: PubChem BioAssay (several laboratories)
Most compounds without a hit are left out; they make up all but 2.4% or so of the library.
aDG glyco up = increases alpha dystroglycan glycosylation; Pro5-aDG cells, alpha-DG glycosylation AlphaScreen (IIH6); 0% Pro5, 100% B10-LARGE cell signal; activation, % at 10 µM; hit rate 0.22% among 360,000;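 active = activation of at least 8% versus controls, or a plate z-score of at least 8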;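 note: Pro5 are CHO cells carrying HIG-tagged alpha-DG that lacks glycosylation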
NR2E3 ag-1 = agonists of human NR2E3 nuclear receptor; CHO-S Gal4-NCOR/VP16-NR2E3 two-hybrid, luciferase; Q9Y5X4; hit rate 0.35% among 360,000; inhibition of corepressor binding, % at 3.98 µM;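 active = inhibition above the mean of all tested compounds plus 3 SD, cut at about 70% in these data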;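 note: 0% = DMSO with NR2E3 transfected cells and 100% = cells lacking NR2E3 construct; higher means lower luciferase signal from less NR2E3 corepressor binding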
Target sequence (Q9Y5X4 whole entry, looked up, the tested form may be a part): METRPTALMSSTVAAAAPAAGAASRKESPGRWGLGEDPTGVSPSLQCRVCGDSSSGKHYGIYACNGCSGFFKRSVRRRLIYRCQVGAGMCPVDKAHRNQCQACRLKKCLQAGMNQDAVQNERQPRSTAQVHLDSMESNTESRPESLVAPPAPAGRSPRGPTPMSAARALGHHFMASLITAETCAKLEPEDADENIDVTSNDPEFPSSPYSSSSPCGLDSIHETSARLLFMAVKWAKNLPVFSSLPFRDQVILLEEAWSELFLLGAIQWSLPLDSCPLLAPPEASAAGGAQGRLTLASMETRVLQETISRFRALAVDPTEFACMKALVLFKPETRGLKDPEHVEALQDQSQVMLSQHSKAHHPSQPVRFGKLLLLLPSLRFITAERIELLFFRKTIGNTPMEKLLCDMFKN
NR2E3 ag-2 = agonists of human nuclear receptor NR2E3. AID 2300. hit rate 0.12% among 320,000. GST-NR2E3/biotin-RetCOR TR-FRET, 1536-well. inhibition of corepressor binding, % at 4.78 µM;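 active = percent inhibition above the cutoff of mean plus 3 SD of all tested compounds, set per screening campaign, cut at about 20% in these data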;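 note: 0% = DMSO wells and 100% = biotin wells as full block of FRET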
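System: GST-NR2E3 and biotin-RetCOR proteins; probe or stimulus: 7 nM biotin-RetCOR; doses: compound at 4.8 µM, single dose; schedule: Compound–protein incubation for 5 h at 4 °C; detection: time-resolved FRET; read-out: percent inhibition; controls: biotin wells as high control, 0.6% DMSO wells as low control; format: 1536-well plates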
697 NFkB inh = inhibitors of the PMA/ionomycin-induced NF-kB reporter in 697 B cells; AID 435022; inhibition, % at 4 µM; 697 B-cell NF-kB luciferase reporter, 16 h; hit rate 0.33% among 330,000; in the data active = inhibition above about 35%
Jurkat NFkB inh = inhibitors of the PMA/ionomycin-induced NF-kB reporter in Jurkat cells. PMA/ionomycin-induced NF-kB luciferase reporter, luminescence. inhibition, % at 4 µM. hit rate 0.53% among 330,000. AID 435003; in the data active = inhibition above about 50%
MPTP inh = inhibitors of mitochondrial permeability transition pore | inhibition, % at 10 µM | AID 602449 | hit rate 1.4% among 360,000 | isolated mouse mitochondria, Ca2+ swelling absorbance, 30 min;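 active = inhibition of 50% or more, scaled per plate between neutral and stimulator controls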;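 note: 0% = DMSO wells given calcium and 100% = 1 mM EGTA wells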
Jurkat NFkB conf = lowers PMA/ionomycin-induced NF-kB signal in Jurkat cells; Jurkat NF-kB luciferase, 16 h; hit rate 27% among 2,700; AID 435020; inhibition, % at 4 µM; shares compounds with Jurkat NFkB inh;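 active = inhibition reaching about 45% at 4 µM in either replicate, limit read from the data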;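 note: plate controls were PMA/ionomycin stimulated DMSO wells for no effect and unstimulated DMSO wells for full effect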
697 NFkB conf = inhibitors of the PMA/ionomycin-induced NF-kB reporter in 697 B cells, retest. shares compounds with 697 NFkB inh. 697 B-cell NF-kB luciferase, 16 h. inhibition, % at 4 µM. hit rate 35% among 2,000; in the data active = inhibition mostly above about 28%, no sharp cut-off; inactive = mostly below about 22%
The depositor's hits bear a star; i = inactive; . = no result given.

SMILES	aDG glyco up	NR2E3 ag-1	NR2E3 ag-2	697 NFkB inh	Jurkat NFkB inh	MPTP inh	Jurkat NFkB conf	697 NFkB conf
Oc1cccc(/C=C/c2ccc3cccc(O)c3n2)c1	0	-160	1	-360	-167	-2	-142	-77
O=C1CCCC2=C1C(c1ccccc1)C1C(=O)c3ccccc3C1=N2 (stereo not given)	0	-18	-11	15	0	4	.	.
COc1ccc(C(=O)/C=C/Nc2cccc(O)c2)cc1	0	-137	-2	-60	-179	8	-69	.
CCOc1ccc(-c2cc(C(=O)N/N=C/c3cccnc3)c3ccccc3n2)cc1	2	-124	1	-393	58*	-2	-4	-301
O=C(CCN1C(=O)NC2(CCCC2)C1=O)Nc1ccc(-c2nc3ccccc3s2)cc1	0	-122	-1	-264	-181	-1	-80	-332
CCOc1ccc(S(=O)(=O)n2cnc(C)c2)cc1	0	-18	1	7	1	-1	.	.
COc1ccc2nc(Nc3ccccc3OC)sc2c1	0	-101	-2	-191	-195	-6	-123	.
COc1cccc(-c2noc(-c3cccs3)n2)c1	0	-164	1	-249	-152	2	-123	.
CN(C(=S)Nc1ccc(Oc2ccccc2)cc1)c1ccc(O)cc1	0	-27	2	.	.	44	.	.
CC(Oc1ccc(Cl)cc1Cl)C(=O)NNC(=O)c1ccncc1 (stereo not given)	0	12	1	13	9	-2	.	.
O=C(Nc1ccc(N2CCOCC2)c(Cl)c1)c1cccc(F)c1	0	-116	1	-143	-152	-1	-96	.
O=C(Nc1ccc(OC(F)F)c(Cl)c1)c1ccccn1	0	-120	-2	-160	-176	-2	-96	.
C[n+]1ccc(CC2C(=[N+]([O-])[O-])C=Nc3ncnn32)cc1 (stereo not given)	0	-12	.	.	.	1	.	.
Cn1c(-c2ccccc2F)cc2onc(-c3ccccc3)c2c1=O	0	-141	-1	-349	-232	0	-98	-403
CC1=NNC(=O)/C1=C\c1cn(-c2ccccc2)nc1-c1ccc(Cl)cc1	0	-5	2	37*	95*	-5	46*	13
O=C(Nc1nc2ccc(Cl)cc2s1)c1ccco1	0	-111	-1	-271	-67	1	.	-301
Cc1csc(NC(=O)c2ccc(C)c([N+](=O)[O-])c2)n1	0	-179	5	-311	-146	2	.	-243
Cc1ccc2sc(N(CCCN(C)C)C(=O)c3ccc(S(=O)(=O)N(C)C)cc3)nc2c1C	1	9	-3	-6	0	-2	.	.
Cc1ccccc1Cn1cc(NC(=O)c2cc(-c3ccco3)on2)cn1	0	2	1	38*	-26	1	.	10
Nc1c(C(=O)Nc2ccc3c(c2)OCCO3)nnn1Cc1ccc(Br)cc1	0	-74	2	-190	-200	-1	-112	.
O=C(N/N=C/c1c(O)ccc2ccccc12)c1cccnc1	1	-10	3	-1	13	1	.	.
Cc1ccnc(NS(=O)(=O)c2ccccc2)c1	0	-1	7	-9	-6	0	.	.
O=C(O)c1cccc(COc2ccc3c(c2)CCC3)c1	0	-171	3	61*	70*	0	64*	45*
CC(=O)Nc1cccc(-c2csc(Nc3ccc(C)cn3)n2)c1	2	-127	4	-347	-201	2	-88	-315
C[C@H](NC(CCc1ccccc1)C(=O)O)C(=O)N1CCC[C@H]1C(=O)O (stereo not given in full)	.	.	-1	-8	-4	.	.	.
SMILES	aDG glyco up	NR2E3 ag-1	NR2E3 ag-2	697 NFkB inh	Jurkat NFkB inh	MPTP inh	Jurkat NFkB conf	697 NFkB conf
Cc1ccsc1/C=N/Nc1nc2ccccc2s1	0	-141	-2	-342	-198	8	-98	-273
COc1ccc(-c2cc3ccc(OC)cc3cn2)cc1	0	-192	4	-327	-144	-1	.	-390
CCOc1ccc(OCc2cccc(C(=O)O)c2)cc1	0	-133	-1	92*	88*	-1	90*	77*
CCOC(=O)N1CCC(N2CCN(S(=O)(=O)c3ccc4ccccc4c3)CC2)CC1	1	6	-1	-5	18	1	.	.
Cc1c(C(=O)OC2CCC(C)CC2)[nH]c2c1C(=O)CCC2 (stereo not given)	0	-134	-2	-218	-215	1	-120	.
c1ccc2sc(-c3ccc4c(c3)OCO4)nc2c1	0	-122	-1	-361	-144	2	.	-242
CCC(Nc1ccc(OC)cc1)C(=O)N/N=C/c1ccc([N+](=O)[O-])cc1 (stereo not given)	0	-21	0	-28	-6	1	.	.
CN(C)c1ccc(-c2nnc(-c3ccccc3F)o2)cc1	0	-145	6	-208	-174	1	-107	.
N#Cc1ccc(Cl)cc1NC(=O)COC(=O)c1cccc(S(=O)(=O)N2CCOCC2)c1	0	13	2	16	-6	0	.	.
CCOC(=O)c1sc2nc(-c3ccccc3)ccc2c1N	0	-87	3	-336	-296	4	-80	-188
CCCCNC(=O)C1c2ccccc2OCC(=O)N1Cc1ccc2c(c1)OCO2 (stereo not given)	0	-2	.	.	.	0	.	.
CN(C)c1ccc(-c2n(C)c3ccccc3[n+]2C)cc1	0	3	0	42*	76*	0	60*	57*
Cc1ccc(NC(=O)c2scc3c2CCCC3)cc1	0	-161	-4	-226	-231	1	-122	.
COC(=O)C1=C(C)NC(C)=C(C(=O)OC)C1c1ccc(-c2cc(Cl)ccc2Cl)o1	0	6	-1	6	5	48	.	.
Cc1ccc(C(=O)Nc2cccc(C(F)(F)F)c2)cc1NC(=O)c1ccno1	0	0	2	60*	51*	2	87*	61*
CCCCn1nnnc1C1(C)CCC(=O)N1CC1CCCCC1 (stereo not given)	0	-6	.	.	.	0	.	.
CCOc1ccc(NC(=O)Nc2cccc(C(=O)O)c2)cc1	0	-154	3	81*	82*	-2	80*	77*
O=C(NCCNCCO)C1(C(F)(F)F)C/C(=C\CCO)CCCO1 (stereo not given)	0	3	3	61*	54*	0	83*	58*
CS(=O)(=O)Nc1ccc(C(=O)Nc2ccccc2Cl)cc1	0	-4	-1	17	-6	-3	.	.
CN(C(=O)COC(=O)CNC(=O)c1ccc2ccccc2c1)c1c(N)n(Cc2ccccc2)c(=O)[nH]c1=O	0	17	0	3	7	1	.	.
Cc1ccc(NC(=O)N2CCc3ccccc32)cc1C	1	-122	-2	-406	-180	6	-151	-298
CC1=NN(C(N)=S)C(=O)C1N=Nc1ccc(C)cc1C (stereo not given)	.	.	-5	-129	-48	.	.	.
